Activity calls are given as the source filed them. No cut-off for these calls is given here.
How the values were obtained:
Candida albicans = experiment: Antifungal activity against Candida albicans ATCC 76615 by microplate reader assay; format: functional; conditions: ATTCC76615
Procedure, shortened: (§1)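 Broth microdilution read by optical density at 630 nm. MIC80 is the first well with about 80% less growth than the drug-free well. Each concentration was run in three replicate wells, and values are means of three independent experiments.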

Cryptococcus neoformans = experiment: Antifungal activity against Cryptococcus neoformans ATCC 32609 by microplate reader assay; format: functional; conditions: ATTCC32609; procedure, shortened: as §1
MKN-28 = experiment: Cytotoxicity against human MKN-28 cells assessed as reduction in cell viability by sulforhodamine B assay; format: functional, cell-based
Procedure, shortened: (§2)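 Cells were kept in RPMI-1640 with 10% FBS, 2 mM L-glutamine, 50 μM β-mercaptoethanol and penicillin/streptomycin, at 37 °C in 5% CO2. SRB assay used 100, 10, 1, 0.1 and 0.01 μM, each in triplicate. Percent inhibition was calculated against solvent control OD. IC50 came from Logit curve fitting and is the mean of three independent experiments.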

[1] = Cytotoxicity against human HO-8910 cells assessed as reduction in cell viability by sulforhodamine B assay; format: functional, cell-based; procedure, shortened: as §2
HL-60 = experiment: Cytotoxicity against human HL-60 cells assessed as reduction in cell viability by sulforhodamine B assay; format: functional, cell-based; procedure, shortened: as §2
Pyricularia oryzae = experiment: Antifungal activity against Pyricularia oryzae P-2B by measuring minimum morphological deformation concentration; format: functional; conditions: read-out: MEC
HCT-116 [2] = experiment: Induction of apoptosis in human HCT-116 cells assessed as increase in early apoptotic cells measured upto 2 times of IC50 concentration by annexin V staining based flow cytometry analysis; format: functional, cell-based
Procedure, shortened: (§3)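 HCT-116 cells treated with vehicle or three compound concentrations, collected, and stained with Annexin V-FITC and propidium iodide in the dark at 4 °C. Flow cytometry quadrants: Q4 live, Q3 early apoptotic, Q2 late apoptotic, Q1 necrotic. n = 3; ANOVA vs vehicle.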

HCT-116 [3] = experiment: Induction of apoptosis in human HCT-116 cells assessed as increase in late apoptotic cells measured upto 2 times of IC50 concentration by annexin V staining based flow cytometry analysis; format: functional, cell-based; procedure, shortened: as §3
HCT-116 [4] = experiment: Induction of apoptosis in human HCT-116 cells assessed as increase in necrotic cells measured upto 2 times of IC50 concentration by annexin V staining based flow cytometry analysis; format: functional, cell-based; procedure, shortened: as §3
HMEC-1 [5] = experiment: Antiproliferative activity against human HMEC-1 cells assessed as inhibition of proliferation by SRB method; format: functional, cell-based
Procedure, shortened: (§4)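 HMEC-1 endothelial cells seeded and exposed to compound. Proliferation read by SRB and migration by Transwell. IC50 calculated from three independent experiments.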

HMEC-1 [6] = experiment: Antimigratory activity against human HMEC-1 cells assessed as inhibition of cell migration by transwell assay; format: functional, cell-based; procedure, shortened: as §4
[7] = Inhibition of angiogenesis in human HMEC-1 cells assessed as tube formation by matrigel-based assay; format: functional, cell-based
Procedure, shortened: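 HMEC-1 cells seeded onto solidified Matrigel and exposed to compound, then cultured. Total tube length measured and used to calculate IC50. Three independent experiments.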

[8] = target: Vascular endothelial growth factor receptor 2 (Mus musculus, UniProt P35918); experiment: Inhibition of VEGFR2 in mouse NIH/3T3 cells assessed as reduction of VEGF-stimulated phosphorylation; format: cell-based
Vascular endothelial growth factor receptor 2, sequence (P35918 whole entry): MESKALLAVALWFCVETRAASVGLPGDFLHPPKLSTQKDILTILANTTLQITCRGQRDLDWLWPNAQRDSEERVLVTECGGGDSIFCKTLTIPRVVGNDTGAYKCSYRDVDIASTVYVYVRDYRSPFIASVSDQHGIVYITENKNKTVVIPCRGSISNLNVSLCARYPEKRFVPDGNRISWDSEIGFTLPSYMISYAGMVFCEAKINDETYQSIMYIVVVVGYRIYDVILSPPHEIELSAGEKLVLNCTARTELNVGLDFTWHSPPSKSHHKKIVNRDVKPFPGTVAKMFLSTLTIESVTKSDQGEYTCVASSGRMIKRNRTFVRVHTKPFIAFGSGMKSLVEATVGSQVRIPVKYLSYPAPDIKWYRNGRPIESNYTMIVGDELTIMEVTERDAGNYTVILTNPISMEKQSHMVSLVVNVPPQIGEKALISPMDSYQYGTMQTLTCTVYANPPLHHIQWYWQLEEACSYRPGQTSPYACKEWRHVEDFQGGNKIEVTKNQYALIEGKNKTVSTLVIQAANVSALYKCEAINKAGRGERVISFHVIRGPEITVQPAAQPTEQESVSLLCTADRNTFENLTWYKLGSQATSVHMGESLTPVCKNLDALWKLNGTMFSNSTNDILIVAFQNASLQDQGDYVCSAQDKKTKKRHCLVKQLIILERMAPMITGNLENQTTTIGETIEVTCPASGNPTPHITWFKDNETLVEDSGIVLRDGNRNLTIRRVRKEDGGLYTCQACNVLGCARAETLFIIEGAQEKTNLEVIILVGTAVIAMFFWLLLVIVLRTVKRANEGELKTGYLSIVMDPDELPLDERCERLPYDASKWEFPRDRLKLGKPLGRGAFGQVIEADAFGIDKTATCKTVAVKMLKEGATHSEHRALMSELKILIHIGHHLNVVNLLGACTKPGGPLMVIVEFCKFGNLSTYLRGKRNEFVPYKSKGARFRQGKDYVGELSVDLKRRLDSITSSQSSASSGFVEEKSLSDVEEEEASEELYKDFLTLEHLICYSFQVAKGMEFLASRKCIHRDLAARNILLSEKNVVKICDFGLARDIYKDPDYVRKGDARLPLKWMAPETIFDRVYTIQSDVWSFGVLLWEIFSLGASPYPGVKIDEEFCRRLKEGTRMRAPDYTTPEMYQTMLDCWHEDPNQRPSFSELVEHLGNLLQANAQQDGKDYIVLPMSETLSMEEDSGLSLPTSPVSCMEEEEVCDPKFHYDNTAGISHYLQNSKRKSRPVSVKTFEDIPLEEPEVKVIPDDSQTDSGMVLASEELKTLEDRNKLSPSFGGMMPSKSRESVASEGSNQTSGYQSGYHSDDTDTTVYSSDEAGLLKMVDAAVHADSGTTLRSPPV
Procedure, shortened: (§5)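 NIH/3T3 fibroblasts transfected to overexpress VEGFR-2 or PDGFR-β, starved 24 h, then given compound. Stimulation: VEGF 500 ng/mL for VEGFR-2 cells, PDGF-BB 150 ng/mL for PDGFR-β cells. Cells fixed in 4% paraformaldehyde and probed with PY-99 anti-phosphotyrosine, secondary IgG and HRP-avidin. OD 405 nm read after ABTS; IC50 from three independent experiments.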

[9] = target: Platelet-derived growth factor receptor beta (Mus musculus, UniProt P05622); experiment: Inhibition of PDGFRbeta in mouse NIH/3T3 cells assessed as reduction of PDGF-BB-stimulated phosphorylation; format: cell-based; procedure, shortened: as §5
Platelet-derived growth factor receptor beta, sequence (P05622 whole entry): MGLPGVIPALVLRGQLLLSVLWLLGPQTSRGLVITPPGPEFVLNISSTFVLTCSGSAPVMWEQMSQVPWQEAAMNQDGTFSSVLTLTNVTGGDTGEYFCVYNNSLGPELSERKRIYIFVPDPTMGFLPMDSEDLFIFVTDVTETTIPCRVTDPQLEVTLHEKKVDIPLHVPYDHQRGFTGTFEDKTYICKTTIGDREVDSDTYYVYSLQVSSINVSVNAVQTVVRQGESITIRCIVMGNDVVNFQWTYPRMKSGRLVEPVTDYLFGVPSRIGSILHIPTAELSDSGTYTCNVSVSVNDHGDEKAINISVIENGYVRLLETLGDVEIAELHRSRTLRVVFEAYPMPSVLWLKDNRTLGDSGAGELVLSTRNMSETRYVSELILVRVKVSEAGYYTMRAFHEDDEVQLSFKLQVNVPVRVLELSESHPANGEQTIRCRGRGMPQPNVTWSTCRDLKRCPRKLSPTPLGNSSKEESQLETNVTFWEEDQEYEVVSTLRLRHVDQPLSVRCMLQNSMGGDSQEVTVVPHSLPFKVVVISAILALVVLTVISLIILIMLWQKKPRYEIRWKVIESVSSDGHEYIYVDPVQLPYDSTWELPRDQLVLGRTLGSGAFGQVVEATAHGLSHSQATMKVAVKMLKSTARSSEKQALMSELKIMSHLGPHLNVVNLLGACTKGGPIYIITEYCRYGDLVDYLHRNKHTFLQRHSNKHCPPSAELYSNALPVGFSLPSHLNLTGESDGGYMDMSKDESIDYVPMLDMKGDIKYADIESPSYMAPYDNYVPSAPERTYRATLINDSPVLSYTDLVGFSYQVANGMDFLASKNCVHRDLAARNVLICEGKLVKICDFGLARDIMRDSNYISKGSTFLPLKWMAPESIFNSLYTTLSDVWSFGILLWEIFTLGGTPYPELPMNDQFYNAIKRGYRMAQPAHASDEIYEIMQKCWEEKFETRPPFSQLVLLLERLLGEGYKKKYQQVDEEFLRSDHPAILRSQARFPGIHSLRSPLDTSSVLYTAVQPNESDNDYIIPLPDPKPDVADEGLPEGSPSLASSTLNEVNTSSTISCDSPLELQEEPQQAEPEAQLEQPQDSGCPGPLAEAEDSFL

CCRF S-180 = experiment: Antitumor activity against mouse S-180 cells implanted in KM mouse assessed as tumor growth inhibition at 0.5 mg/kg, IG administered everyday for 7 days relative to control; format: functional; conditions: CCRF S-180, po, 168 h, time 7 day, read-out: TGI
Procedure, shortened: (§6)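 S-180 or H22 cells, about 2.5 × 10⁶ per mouse, injected s.c. in the right axilla of wild-type KM mice. Randomized after 24 h and dosed intragastrically for 7 days; sacrificed 24 h after the last dose. TGI = (W_C − W_T)/W_C × 100% from average tumor weight. n = 8; one-way ANOVA vs vehicle.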

H22 [10] = experiment: Antitumor activity against mouse H22 cells implanted in KM mouse assessed as tumor growth inhibition at 0.5 mg/kg, IG administered everyday for 7 days relative to control; format: functional; conditions: H22, po, 168 h, time 7 day, read-out: TGI; procedure, shortened: as §6
H22 [11] = experiment: Antitumor activity against mouse H22 cells implanted in KM mouse assessed as tumor growth inhibition at 50 mg/kg, IG administered everyday for 7 days relative to control; format: functional; conditions: H22, po, 168 h, time 7 day, read-out: TGI; procedure, shortened: as §6
Bel-7402 [12] = experiment: Antitumor activity against human Bel-7402 cells implanted in BALB/c-nu mouse assessed as tumor growth inhibition at 50 mg/kg, IG administered everyday for 7 days relative to control; format: functional; conditions: Bel-7402, po, 168 h, time 7 day, read-out: TGI
Bel-7402 [13] = experiment: Antitumor activity against human Bel-7402 cells implanted in BALB/c-nu mouse assessed as tumor growth inhibition at 500 mg/kg, IG administered everyday for 7 days relative to control; format: functional; conditions: Bel-7402, po, 168 h, time 7 day, read-out: TGI
Mus musculus = experiment: Immunomodulatory activity in cyclophosphamide-immunosuppressed KM mouse assessed as increase in carbon particle clearance index in at 50 to 500 mg/kg, IG once daily measured after 14 days; format: functional, organism-based; conditions: dose 50-500 mg/kg, time 14.0 day
Procedure, shortened: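 KM mice dosed intragastrically once daily for 14 days at 5, 50 or 500 mg/kg; vehicle 0.5% CMC-Na. CTX 50 mg/kg i.p. on days 7, 9 and 11. 1 h after the last dose, 25% Indian ink given i.v. at 0.1 mL/10 g. Blood (20 µL) taken at 2 and 10 min, lysed in 2 mL water, OD 680 nm read. K and α calculated with body, liver and spleen weights. n = 8.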

HCT-116 [14] = experiment: Induction of apoptosis in human HCT-116 cells assessed as apoptosis associated morphological changes measured upto 2 times of IC50 concentration for 24 hrs by Hoechst staining method; format: functional, cell-based
Procedure, shortened: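 HCT-116 cells treated with vehicle or three compound concentrations, then stained with Hoechst 33258. Nuclei examined by inverted fluorescence microscopy at ×400 in five random fields. Apoptotic cells expressed as % of cells counted. n = 3; ANOVA vs vehicle.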

Bel-7402 [15] = experiment: Antitumor activity against human Bel-7402 cells implanted in BALB/c-nu mouse assessed as T/C ratio at 5 mg/kg, IG administered everyday for 7 days relative to control; format: functional; conditions: time 7 day
Bel-7402 [16] = experiment: Antitumor activity against human Bel-7402 cells implanted in BALB/c-nu mouse assessed as T/C ratio at 50 mg/kg, IG administered everyday for 7 days relative to control; format: functional; conditions: time 7 day
Bel-7402 [17] = experiment: Antitumor activity against human Bel-7402 cells implanted in BALB/c-nu mouse assessed as T/C ratio at 500 mg/kg, IG administered everyday for 7 days relative to control; format: functional; conditions: time 7 day
Bel-7402 [18] = experiment: Antitumor activity against human Bel-7402 cells implanted in BALB/c-nu mouse assessed as T/C ratio at 100 mg/kg, IG administered everyday for 7 days relative to control; format: functional; conditions: time 7 day

Compound C=C(C)CCC[C@]1(C)OC(=O)[C@]23CC[C@@H]4C(=CCC5C(C)(C)[C@@H](O[C@@H]6OC[C@@H](OS(=O)(=O)[O-])[C@H](O)[C@H]6O[C@@H]6O[C@H](C)[C@@H](O[C@@H]7OC[C@@H](O)[C@H](O[C@@H]8O[C@H](CO)[C@@H](O)[C@H](OC)[C@H]8O)[C@H]7O)[C@H](O)[C@H]6O)CC[C@@]54C)[C@]2(C)C[C@H](OC(C)=O)[C@@H]31.[Na+] (stereo not given in full) has an MIC80 (Candida albicans) of 4 µg/mL, an MIC80 (Cryptococcus neoformans) of 16 µg/mL and an IC50 (MKN-28) of 1.83 µM. For the same compound, the IC50 [1] was 1.94 µM, the IC50 (HL-60) was 0.6 µM and the minimal effective concentration (Pyricularia oryzae) was at most 16 µg/mL. The Activity (HCT-116 [2]) was “Active”, the Activity (HCT-116 [3]) was “Active” and the Activity (HCT-116 [4]) was “Active”. It also gave an IC50 (HMEC-1 [5]) of 1.6 µM, an IC50 (HMEC-1 [6]) of 0.05 µM and an IC50 [7] of 0.06 µM. The IC50 [8] was 2.2 µM, the IC50 [9] was 4.8 µM and the inhibition in vivo at 0.5 mg/kg (CCRF S-180) was 21.6%. The inhibition in vivo at 0.5 mg/kg (H22 [10]) was 22.1%, the inhibition in vivo at 50 mg/kg (H22 [11]) was 43.3% and the inhibition in vivo at 50 mg/kg (Bel-7402 [12]) was 58.2%. For the same compound, the inhibition in vivo at 500 mg/kg (Bel-7402 [13]) was 58.6%, the Activity (Mus musculus) was “Active” and the Activity (HCT-116 [14]) was “Active”. It also gave a T/C (Bel-7402 [15]) of 45%, a T/C (Bel-7402 [16]) of 42.2% and a T/C (Bel-7402 [17]) of 32%. For the same compound, the T/C (Bel-7402 [18]) was 20%.

From ChEMBL document CHEMBL4811272, “A new sulfated triterpene glycoside from the sea cucumber Colochirus quadrangularis, and evaluation of its antifungal, antitumor and immunomodulatory activities” (Bioorg Med Chem, 2021)
